Laboratory results from ChEMBL document CHEMBL1121953, “Carbon-7 substituted actinomycin D analogues as improved antitumor agents: synthesis and DNA-binding and biological properties” (J Med Chem, 1982).
Values after ≈ are worked out from the molar mass of the structure shown.

Legend:
[1] = In vitro growth inhibitory activity for effect on melting temperature of DNA was determined
In short: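 DNA thermal denaturation; ΔTm = Tm of DNA-drug complex minus Tm of DNA. Drug 1.4×10⁻⁴ M, DNA (P) 1.4×10⁻³ M in 0.01 M phosphate buffer pH 7.0 with 5×10⁻³ M EDTA and 5% dimethyl sulfoxide.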

[2] = species: Homo sapiens; assay: In vitro growth inhibitory activity against human lymphoblastic leukemia cells; format: functional; conditions: read-out: ID50 (the source's name)
In short: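 CCRF-CEM human lymphoblastic leukemia cells in log-phase growth; compounds dissolved in Me₂SO, final growth medium 1% Me₂SO.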

[3] = system: P388; assay: Antitumor activity against P-388 lymphocytic leukemia in CDF1 hybrid male mice measured as median survival time (1.8 mg/kg),ip; format: functional, Mus musculus
In short: (§1)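 Male CDF1 mice (18-23 g) were inoculated ip with 10⁶ P-388 cells on day 0. Drug was given ip in 10% dimethyl sulfoxide-saline on days 1, 5 and 9. Test solutions were kept at 0-4 °C, protected from light, and checked periodically for stability and homogeneity by TLC and HPLC. Read-out was survival, median survival time, increase in life span and tumor-free cures per 7 animals.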

[4] = system: P388; assay: Number of mice with P-388 lymphocytic leukemia cured( 0.3 mg/kg),ip; 1/7; format: functional, Mus musculus; in short: as §1
[5] = system: P388; assay: Antitumor activity against P-388 lymphocytic leukemia in CDF1 hybrid male mice measured as median survival time ( 0.3 mg/kg),ip; format: functional, Mus musculus; in short: as §1
[6] = system: P388; assay: Maximum tolerated dose was compared to 7-(2,3-Epoxypropoxy)-actinomycin D against P-388 leukemia in mice(3 days); format: functional, Mus musculus
In short: (§2)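 Tumor-free male CDF1 mice (18-23 g) received a broad dose range ip in 10% dimethyl sulfoxide-saline, either on days 1, 5, 9 (three injections) or on 4 successive days (qd 1-4). Deaths were recorded over 21 days. MTD was the dose lethal to 10% (LD10), taken from a plot of log dose vs percent mortality. Average of two experiments.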

[7] = system: P388; assay: Antitumor activity against P-388 lymphocytic leukemia in CDF1 hybrid male mice measured as percent increase in lifespan( 0.15 mg/kg),ip; format: functional; conditions: Mus musculus; in short: as §1
[8] = system: P388; assay: Number of mice with P-388 lymphocytic leukemia cured( 1.2 mg/kg),ip; 3/7; format: functional, Mus musculus; in short: as §1
[9] = system: P388; assay: Antitumor activity against P-388 lymphocytic leukemia in CDF1 hybrid male mice measured as median survival time ( 2.4 mg/kg),ip; format: functional, Mus musculus; in short: as §1
[10] = system: P388; assay: Antitumor activity against P-388 lymphocytic leukemia in CDF1 hybrid male mice measured as percent increase in (1.2 mg/kg),ip; format: functional, Mus musculus; in short: as §1
[11] = system: P388; assay: Antitumor activity against P-388 lymphocytic leukemia in CDF1 hybrid male mice measured as percent increase in lifespan( 2.4 mg/kg),ip; format: functional; conditions: Mus musculus; in short: as §1
[12] = system: P388; assay: Number of mice with P-388 lymphocytic leukemia cured( 0.6 mg/kg),ip; 1/7; format: functional, Mus musculus; in short: as §1
[13] = system: P388; assay: Antitumor activity against P-388 lymphocytic leukemia in CDF1 hybrid male mice measured as median survival time ( 0.15 mg/kg),ip; format: functional, Mus musculus; in short: as §1
[14] = system: P388; assay: Number of mice with P-388 lymphocytic leukemia cured.( 0.15 mg/kg),ip; 0/7; format: functional, Mus musculus; in short: as §1
[15] = system: P388; assay: Number of mice with P-388 lymphocytic leukemia cured.( 1.8 mg/kg),ip; 3/7; format: functional, Mus musculus
[16] = system: P388; assay: Antitumor activity against P-388 lymphocytic leukemia in CDF1 hybrid male mice measured as percent increase in lifespan( 0.3 mg/kg),ip; format: functional; conditions: Mus musculus; in short: as §1
[17] = system: P388; assay: Antitumor activity against P-388 lymphocytic leukemia in CDF1 hybrid male mice measured as median survival time ( 1.2 mg/kg),ip; format: functional, Mus musculus; in short: as §1
[18] = system: P388; assay: Number of mice with P-388 lymphocytic leukemia cured( 2.4 mg/kg),ip; 2/7; format: functional, Mus musculus; in short: as §1
[19] = system: P388; assay: Antitumor activity against P-388 lymphocytic leukemia in CDF1 hybrid male mice measured as percent increase in lifespan( 0.6 mg/kg),ip; format: functional; conditions: Mus musculus; in short: as §1
[20] = system: P388; assay: Antitumor activity against P-388 lymphocytic leukemia in CDF1 hybrid male mice measured as percent increase in lifespan(1.8 mg/kg),ip; format: functional, Mus musculus; in short: as §1
[21] = system: P388; assay: Minimum effective dose was compared to 7-(2,3-Epoxypropoxy)-actinomycin D against P-388 leukemia in mice(4 days); format: functional, Mus musculus
In short: (§3)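 MED was the dose (mg/kg) giving a 40% increase in life span over control in mice bearing ip P-388 leukemia. Drug was given ip in 10% dimethyl sulfoxide-saline on a q4d 1, 5, 9 (three injections) or qd 1-4 (four injections) schedule.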

[22] = system: P388; assay: Maximum tolerated dose was compared to 7-(2,3-Epoxypropoxy)-actinomycin D against P-388 leukemia in mice(4 days); format: functional, Mus musculus; in short: as §2
[23] = system: P388; assay: Minimum effective dose was determined compared to 7-(2,3-Epoxypropoxy)-actinomycin D against P-388 leukemia in mice(3 days); format: functional, Mus musculus; design: unit: mg/kg; in short: as §3
[24] = system: P388; assay: Antitumor activity against P-388 lymphocytic leukemia in CDF1 hybrid male mice measured as median survival time ( 0.6 mg/kg),ip; format: functional, Mus musculus; in short: as §1

With `Cc1c2oc3c(C)c(OCC(O)CO)cc(C(=O)N[C@H]4C(=O)N[C@@H](C(C)C)C(=O)N5CCC[C@H]5C(=O)N(C)CC(=O)N(C)[C@@H](C(C)C)C(=O)O[C@H]4C)c3nc-2c(C(=O)N[C@H]2C(=O)N[C@@H](C(C)C)C(=O)N3CCC[C@H]3C(=O)N(C)CC(=O)N(C)[C@@H](C(C)C)C(=O)O[C@H]2C)c(N)c1=O` (stereo partly specified) as the compound, how does the DNA melting temperature shift (ΔTm) [1] read?
Its DNA melting temperature shift (ΔTm) is 5.1 °C.

For `CCN(CC)C(=O)c1c2nc3c(C(=O)N(CC)CC)cc(OCC4CO4)c(C)c3oc-2c(C)c(=O)c1N` (stereo unspecified), which IC50 [2] is on record?
Its IC50 is 9 µg/mL (≈ 17.6 µM).

And the DNA melting temperature shift (ΔTm) [1]?
Its DNA melting temperature shift (ΔTm) is 0 °C.

With `Cc1c2oc3c(C)c(OCC4CO4)cc(C(=O)N[C@@H]4C(=O)N[C@H](C(C)C)C(=O)N5CCC[C@H]5C(=O)N(C)CC(=O)N(C)[C@@H](C(C)C)C(=O)O[C@@H]4C)c3nc-2c(C(=O)N[C@@H]2C(=O)N[C@H](C(C)C)C(=O)N3CCC[C@H]3C(=O)N(C)CC(=O)N(C)[C@@H](C(C)C)C(=O)O[C@@H]2C)c(N)c1=O` (stereo partly specified) as the compound, how does the MST [3] read?
The MST was 44 days.

And the IC50 [2]?
The IC50 was 0.009 µg/mL (≈ 0.00678 µM).

And the Cure [4]?
Its Cure is 1.

What about the MST [5] of the same compound?
The MST was 40 days.

What about the MTD [6] of the same compound?
The MTD was 3.6.

What about the ILS at 0.15 mg/kg [7] of the same compound?
Its ILS at 0.15 mg/kg is 164%.

And the Cure [8]?
Its Cure is 3.

And the MST [9]?
Its MST is 26 days.

And the ILS [10]?
Its ILS is 291%.

And the ILS at 2.4 mg/kg [11]?
Its ILS at 2.4 mg/kg is 136%.

And the Cure [12]?
The Cure was 1.

And the MST [13]?
Its MST is 29 days.

What about the Cure [14] of the same compound?
Its Cure is 0.

And the Cure [15]?
The Cure was 3.

And the ILS at 0.3 mg/kg [16]?
Its ILS at 0.3 mg/kg is 263%.

What about the MST [17] of the same compound?
The MST was 43 days.

What about the Cure [18] of the same compound?
Its Cure is 2.

What about the ILS at 0.6 mg/kg [19] of the same compound?
Its ILS at 0.6 mg/kg is 255%.

What about the ILS [20] of the same compound?
Its ILS is 300%.

And the MED [21]?
Its MED is 0.0375.

What about the MTD [22] of the same compound?
The MTD was 1.6.

What about the MED [23] of the same compound?
The MED was 0.05.

And the MST [24]?
Its MST is 41 days.
